SENP1 inh – human SENP1 catalytic domain inhibitors, primary screen, biochemical, FRET, uHTS; recombinant SENP1 catalytic domain, CyPet-SUMO1-YPet FRET cleavage; Sentrin-specific protease 1 (Homo sapiens), Q9P0U3; inhibition, % at 10 µM; AID 624204, 2012; 0.21% of 360,000 active;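 active means inhibition at least 30% at 10 µM, raw YFP signal under a set limit, fluorescence ratio 0.5 to 1.5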
Target sequence (Q9P0U3 419-644 limits assumed): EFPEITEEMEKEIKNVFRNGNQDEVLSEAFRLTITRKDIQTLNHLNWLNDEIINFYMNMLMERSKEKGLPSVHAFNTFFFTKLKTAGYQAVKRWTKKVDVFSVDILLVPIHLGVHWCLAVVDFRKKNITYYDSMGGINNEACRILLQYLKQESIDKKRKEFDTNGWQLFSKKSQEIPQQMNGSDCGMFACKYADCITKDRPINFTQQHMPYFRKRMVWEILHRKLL
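system = hSENP1 catalytic domain, recombinant | reagent = SFCypet-SUMO1-SFYpet substrate at 25 nM | doses = one dose per compound, 10 µM, 0.5% DMSO | incubation = enzyme reaction for 50 min at room temperature, dark | measured by = FRET, CFP and YFP emission | controls = no-enzyme low, enzyme-DMSO high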
NadD inh – inhibitors of S. aureus NadD, primary screen, biochemical, colorimetric, uHTS; Nicotinate-nucleotide adenylyltransferase NadD (Staphylococcus aureus N315); purified NadD enzyme, colorimetric absorbance read-out; inhibition, % at 20 µM; 0.78% of 360,000 active; AID 602399, 2012; in the data active means inhibition above about 26%
ATG4B inhibitor – ATG4B protease inhibitors, primary screen, biochemical, fluorescence, uHTS; Cysteine protease ATG4B (Homo sapiens), Q9Y4P1; ATG4B cleavage of LC3-PLA2, NBD-HPC fluorescence, 1 h; 0.51% of 340,000 active; inhibition, % at 8.33 µM; AID 504462, 2011; in the data active means inhibition above about 40%
Target sequence (Q9Y4P1 whole entry, looked up): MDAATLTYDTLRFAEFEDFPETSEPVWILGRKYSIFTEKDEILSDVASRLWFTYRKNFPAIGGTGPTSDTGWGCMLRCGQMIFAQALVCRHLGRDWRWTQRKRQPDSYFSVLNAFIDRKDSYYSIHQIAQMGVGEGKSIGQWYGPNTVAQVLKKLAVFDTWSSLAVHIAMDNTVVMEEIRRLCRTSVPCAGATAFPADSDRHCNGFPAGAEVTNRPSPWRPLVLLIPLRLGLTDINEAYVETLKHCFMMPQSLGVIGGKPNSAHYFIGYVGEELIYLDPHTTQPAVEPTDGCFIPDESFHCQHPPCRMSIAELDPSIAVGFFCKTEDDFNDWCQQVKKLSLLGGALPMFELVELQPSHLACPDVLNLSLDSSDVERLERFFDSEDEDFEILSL
UCH37 inh – inhibitors of human UCH37 deubiquitinase, primary screen, biochemical, Ub-AMC cleavage, fluorescence; purified proteasome/UCH37; inhibition, % (test concentration not listed); Ubiquitin carboxyl-terminal hydrolase isozyme L5 (Homo sapiens), Q9Y5K5; 0.33% of 330,000 active;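 active means mean inhibition over replicate wells above about 20%, limit read from the data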
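assay system = human UCH37 enzyme supplied as purified proteasome complex | amount = proteasome at 0.15 nM in the dispensed enzyme solution | schedule = 30 min compound-proteasome preincubation then 25 min substrate reaction, room temperature | measured by = fluorescence, ex 355 nm, em 460 nm | benchmarks = no-proteasome wells (full inhibition) and compound-free wells (no inhibition)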
NR3A LBD binder – binders of NR3A ligand-binding domain, primary screen, biophysical, differential scanning fluorimetry, uHTS; Glutamate receptor ionotropic, NMDA 3A (GRIN3A) ligand-binding domain; NR3A LBD differential scanning fluorimetry, Tm shift; 0% = protein alone, 100% = glycine-bound protein; Tm shift relative to glycine control, % at 25 µM; 2.5% of 340,000 active;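 active means melting temperature shift of at least 10% of the positive control shift, at one fixed dose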
A number is an active result; i = inactive; nt = no result shown. Sampled rows, rich in hits. Any-hit rate of the full collection: about 3.6%.

SMILES	SENP1 inh	NadD inh	ATG4B inhibitor	UCH37 inh	NR3A LBD binder
Nc1cc(N)c(OCC(F)(F)F)cc1OCC(F)(F)F	32.0	i	i	i	i
COc1ccccc1NC(=O)Cc1csc(NC(=S)Nc2ccccc2)n1	i	i	i	i	11
O=c1cc(-c2ccc3c(c2)OCCO3)oc2ccc(Cl)cc12	i	i	i	i	12
N#C/C(=N\Nc1cccc(C(F)(F)F)c1)C(=O)c1csc(-c2cccnc2)n1	i	i	i	nt	11
Cc1cc(SCC(=O)c2ccc(O)c(O)c2)n2nc(C)c(-c3ccccc3)c2n1	i	i	i	i	22.6
COc1ccc(C2CC(=O)Oc3c(C(C)C)ccc(C)c32)cc1 (stereo not drawn)	i	i	i	i	13
CCOC(=O)c1c(C)[nH]c(C(=O)NN=Cc2cccc(OC)c2)c1C	nt	nt	nt	i	nt
CCOC(=O)C1CCN(C(=O)Cn2ncc3c([nH]c4ccccc43)c2=O)CC1	i	i	i	i	13.4
CC(C)(C)c1cc(C(=S)N2CCN(CCO)CC2)cc(C(C)(C)C)c1O	i	i	i	i	11
Cc1cc(Cl)ccc1OC(C)C(=O)Nc1ccc(C(=O)Nc2ccccc2C(=O)O)cc1 (stereo not drawn)	i	i	i	i	15
O=C(NN=C1CCSC1)c1cc(Br)ccc1O	nt	nt	nt	i	nt
COC(=O)c1ccc(NN=Cc2cc([N+](=O)[O-])cc(OC)c2O)cc1	nt	nt	nt	i	nt
CC(C)(C)C=NNC(=O)CNC(=O)c1ccc2c(c1)OCCO2	nt	nt	nt	i	nt
O=C(NC(Cc1ccccc1)C(=O)O)/C(=C/c1ccccc1)NC(=O)c1cccc(Br)c1 (stereo not drawn)	i	i	i	31.2	i
O=C(O)COc1ccc(C=NNC(=O)/C(=C/C=C/c2ccccc2)NC(=O)c2ccccc2)cc1	nt	nt	nt	i	nt
CSc1nc(O)c(C=C2C=Nc3ccccc32)[nH]1	nt	nt	nt	i	nt
COc1ccc(C(=O)COc2ccc(NC(C)=O)cc2)cc1	i	i	i	i	12.8
CCOC(=O)/C(=N\Nc1ccc(Cl)cc1)c1csc(Nc2ccccc2)n1	i	i	i	nt	27
CC(=NN=C(C)c1cccs1)c1cccs1	nt	nt	nt	i	nt
O=C(COC(=O)Cn1cnc2ccccc21)Nc1cc(S(=O)(=O)N2CCOCC2)ccc1Cl	i	i	i	i	i
N#C/C(=C\c1cccs1)C(=O)c1ccccc1	i	i	i	i	14
COc1ccccc1NC(=O)Cn1cnc2sc(C(=O)Nc3cc(OC)c(OC)c(OC)c3)c(C)c2c1=O	i	i	i	i	i
O=C(N/N=C/c1cn(-c2cccs2)nc1-c1ccccc1)c1ccc(O)cc1	i	i	i	nt	12
CC1CCN(c2cc(N3CCOCC3)c(F)cc2[N+](=O)[O-])CC1	i	i	i	i	15
NC(=O)N/N=C/c1c(Sc2nnnn2-c2ccccc2)nc2ccccn2c1=O	i	i	i	nt	29
SMILES	SENP1 inh	NadD inh	ATG4B inhibitor	UCH37 inh	NR3A LBD binder
O=C(COc1ccc([N+](=O)[O-])cc1)Nc1ccc(NC(=O)c2ccccc2)cc1	i	i	i	i	13.2
Cc1cccc(C=NN(CCO)C2=NS(=O)(=O)c3ccccc32)c1	nt	nt	nt	i	nt
[O-][n+]1c(/C=C/c2ccccc2)ccc2ccccc21	i	i	i	i	18.7
CSc1nc2ccccc2cc1/C=C(\C#N)c1ccccc1	i	i	i	i	19
Cn1cc(C(=O)N/N=C/c2ccc([N+](=O)[O-])cc2)c2ccccc21	i	i	i	nt	28.2
Cc1c(Cl)c([N+](=O)[O-])nn1Cc1ccc(C(=O)NN=Cc2ccccn2)o1	nt	nt	nt	i	nt
O=C(C#Cc1ccccc1)Nc1ccc(F)cc1	i	i	i	i	i
O=C(NN=Cc1ccc([N+](=O)[O-])o1)c1ccccc1NS(=O)(=O)c1cccs1	nt	nt	nt	i	nt
Cc1nc(N2CCC(C)CC2)c2c(C)c(C(=O)Nc3ccc(C(F)(F)F)cc3)sc2n1	i	i	i	i	13
COc1cccc(C=NNC(=O)c2ccc(N3CCCC3=O)cc2)c1	nt	nt	nt	i	nt
O=C(c1cc(COc2ccc(F)cc2Cl)on1)N1CCc2sccc2C1	i	i	i	i	i
Cc1ccc2[nH]cc(C(=O)CN3CCN(C)CC3)c2c1	i	i	i	i	i
Cc1ccc(NC(=O)c2nc[nH]c2C(=O)NCCCCCNC(=O)OC(C)(C)C)cc1	i	i	i	i	i
Cc1nc2ccc(NC(=O)c3cc([N+](=O)[O-])cc([N+](=O)[O-])c3Cl)cc2s1	i	33.8	i	i	17.9
O=C(CN1CCOCC1)NN=C/C(Br)=C\c1ccccc1	nt	nt	nt	i	nt
O=C(NCc1ccccc1Cl)c1ccc(S(=O)(=O)Nc2cccc(C(F)(F)F)c2)cc1	i	i	i	i	25
COC(=O)N/N=C/c1ccc(-c2cccc(Cl)c2)o1	i	i	i	nt	i
O=C1C=C(c2ccc3[nH]ccc3c2)C[C@@H](c2ccc(Cl)cc2)C1	i	i	i	i	22
Cc1ccc(Oc2c(F)c(F)nc(N3CCCC3)c2F)cc1	i	i	i	i	13
Cc1ccc2c(c1)C(c1ccc(N3CCOCC3)cc1)=NNC(c1cccs1)=N2	i	i	i	i	i
CCC(=O)Nc1ccc(/C(C)=N\NC(=O)c2ccc(C)s2)cc1	i	i	i	nt	21.8
O=C(Nc1cccnc1)c1ccccc1NS(=O)(=O)c1ccc(F)cc1	i	i	i	i	i
COc1ccc(C2CC(c3ccc4ccccc4c3)=NN2C(=O)CSc2ncccn2)cc1 (stereo not drawn)	i	i	i	i	19.2
Oc1ccccc1-c1cc(C(F)(F)C(F)F)nc(-c2ccccc2)n1	i	i	i	i	14.2
CC(=O)Nc1cccc(C(=O)N/N=C/c2c[nH]c3ccccc23)c1	i	i	i	nt	30.0
SMILES	SENP1 inh	NadD inh	ATG4B inhibitor	UCH37 inh	NR3A LBD binder
FC(F)Oc1ccccc1C=NNc1nc2ccccc2o1	nt	nt	nt	i	nt
O=C(Nc1ccc([N+](=O)[O-])cc1)C(Cc1ccccc1)N1C(=O)c2cccc3cccc(c23)C1=O (stereo not drawn)	i	i	i	i	11.4
O=[N+]([O-])c1ccc(NN=Cc2sc(N3CCOCC3)nc2-c2ccccc2)c(S(=O)(=O)Nc2ccccc2Cl)c1	nt	nt	nt	i	nt
O=C(Nc1ccccc1)Nc1nc(-c2ccc(F)cc2)cs1	i	i	i	i	i
O=[N+]([O-])c1ccc(COc2ccc(-c3[nH]ncc3-c3ccccc3)c(O)c2)cc1	i	i	i	i	24.9
Cc1cccc(C(=O)ON=Cc2c(Cl)n(C)c3ccccc23)c1	nt	nt	nt	i	nt
O=C1NC[C@H](Cc2ccc(O)cc2)N(C[C@@H]2CCCN2C[C@H](Cc2ccccc2)N2C[C@H](Cc3ccc(O)cc3)N(CCc3ccccc3)C(=O)C2=O)C1=O	i	i	nt	nt	nt
Oc1oc(-c2cccc3ccccc23)nc1/C=N/c1nccs1	i	i	i	nt	11
COc1ccc(/C=C2/C(=O)N(Cc3ccccc3)N=C2C)cc1	i	i	i	i	i
C=C(C)COc1ccc(-c2[nH]ncc2Oc2ccccc2OCC)c(O)c1	i	i	i	i	11
COc1cc(C2Nc3cccc4cccc(c34)N2)ccc1O	i	59.1	i	i	i
CCOC(=O)c1c(N=CC2=C(O)CC(C)(C)CC2=O)sc(C(C)=O)c1C	nt	nt	nt	i	nt

Assay outcomes (PubChem BioAssay)
